ChEMBL document CHEMBL1136568 (Bioorg Med Chem Lett, 2003)

Tests used:
[1] = molecular target: T1, Inosine-5'-monophosphate dehydrogenase 2 (Homo sapiens, UniProt P12268); test: Inhibition of human inosine monophosphate dehydrogenase IMPDH II
Outline: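 Human type II IMPDH expressed in and purified from E. coli, used at 40 nM. Buffer: 0.1 M Tris, 0.1 M KCl, 3 mM EDTA, pH 8.0, with 400 µM IMP and 2 mM DTT. Compounds were added from DMSO to a final 2.5% DMSO. NAD (400 µM final) started the reaction. After 2 h at 25°C, NADH was read at 340 nm. IC50 came from a four-parameter logistic fit.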

CCRF-CEM = test: Inhibitory activity against CEM cell proliferation; format: functional, cell-based; settings: Homo sapiens
[2] = molecular target: T2, Inosine-5'-monophosphate dehydrogenase 1 (Homo sapiens, UniProt P20839); test: Inhibitory activity against inosine monophosphate dehydrogenase IMPDH type I
Target sequence in this assay (P20839 whole entry): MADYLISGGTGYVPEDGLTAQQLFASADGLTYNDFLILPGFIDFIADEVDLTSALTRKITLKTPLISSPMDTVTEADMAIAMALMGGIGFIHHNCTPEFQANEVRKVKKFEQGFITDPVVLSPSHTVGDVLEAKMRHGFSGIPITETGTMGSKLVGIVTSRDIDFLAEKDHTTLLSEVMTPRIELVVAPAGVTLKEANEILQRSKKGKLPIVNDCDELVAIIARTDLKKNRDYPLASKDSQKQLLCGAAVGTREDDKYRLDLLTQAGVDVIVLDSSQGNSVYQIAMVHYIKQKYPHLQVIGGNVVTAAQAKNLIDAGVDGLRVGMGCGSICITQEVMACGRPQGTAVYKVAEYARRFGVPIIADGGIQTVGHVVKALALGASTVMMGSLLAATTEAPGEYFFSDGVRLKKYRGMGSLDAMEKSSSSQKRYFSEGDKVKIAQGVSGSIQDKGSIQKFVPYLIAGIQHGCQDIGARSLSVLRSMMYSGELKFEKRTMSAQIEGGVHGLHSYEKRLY

[3] = molecular target: T2, Inosine-5'-monophosphate dehydrogenase 1; test: Ratio of IC50(Type I) to IC50(Type II)
Target sequence in this assay (P20839 2-514 limits assumed): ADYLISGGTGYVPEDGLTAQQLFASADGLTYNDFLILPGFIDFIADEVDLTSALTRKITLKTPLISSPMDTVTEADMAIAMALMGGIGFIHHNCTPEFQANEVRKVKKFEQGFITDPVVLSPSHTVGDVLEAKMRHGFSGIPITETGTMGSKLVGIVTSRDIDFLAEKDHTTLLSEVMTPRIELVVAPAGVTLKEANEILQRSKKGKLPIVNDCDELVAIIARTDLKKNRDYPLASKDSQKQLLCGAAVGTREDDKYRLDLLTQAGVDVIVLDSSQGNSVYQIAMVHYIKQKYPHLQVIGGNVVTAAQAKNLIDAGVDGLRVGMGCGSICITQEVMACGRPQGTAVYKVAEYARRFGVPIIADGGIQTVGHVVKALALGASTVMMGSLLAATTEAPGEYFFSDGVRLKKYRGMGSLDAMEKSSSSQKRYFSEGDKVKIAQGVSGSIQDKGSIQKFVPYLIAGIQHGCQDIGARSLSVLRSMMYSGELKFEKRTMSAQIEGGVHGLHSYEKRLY

[4] = molecular target: T1, Inosine-5'-monophosphate dehydrogenase 2; test: Inhibitory activity against IMPDH II with respect to IMP and NAD

Compound	IC50 [1]	also measured
CNc1cc(O)c2cc(-c3cnco3)c(OC)cc2n1	220 nM	–
COc1cc2nc(-c3ccsc3)cc(O)c2cc1-c1cnco1	9 nM	IC50 (CCRF-CEM): 340 nM; IC50 [2]: 55 nM; Ratio [3]: 6
COc1cc(NC(=O)Nc2cccc(C)c2)ccc1-c1cnco1	–	IC50 (CCRF-CEM): 320 nM; IC50 [2]: 55 nM; Ratio [3]: 2.9
COc1cc2nc(-c3cccc(C(=O)O)c3)cc(O)c2cc1-c1cnco1	160 nM	–
COc1ccc(-c2cc(O)c3cc(-c4cnco4)c(OC)cc3n2)cc1	< 5 nM	IC50 (CCRF-CEM): 370 nM; IC50 [2]: 90 nM; Ratio [3]: > 18
COc1cc2nc(-c3cccc(S(C)(=O)=O)c3)cc(O)c2cc1-c1cnco1	160 nM	–
COc1cc2nc(-c3ccccc3)cc(O)c2cc1-c1cnco1	8 nM	IC50 (CCRF-CEM): 690 nM; IC50 [2]: 99 nM; Ki [4]: 7 nM; Ratio [3]: 12
COc1cc2nc(-c3cccs3)cc(O)c2cc1-c1cnco1	63 nM	–
COc1cc2nc(-c3ccc(C)c(C)c3)cc(O)c2cc1-c1cnco1	< 5 nM	IC50 (CCRF-CEM): 410 nM; IC50 [2]: 83 nM; Ratio [3]: > 17
COc1cc2nc(-c3ccc(C)cc3)cc(O)c2cc1-c1cnco1	< 5 nM	IC50 (CCRF-CEM): 560 nM; IC50 [2]: 46 nM; Ratio [3]: > 9
COc1cc2nc(Cc3ccccc3)cc(O)c2cc1-c1cnco1	180 nM	–
COc1cc2nc(-c3cccc(C)c3)cc(O)c2cc1-c1cnco1	5 nM	IC50 (CCRF-CEM): 1100 nM; IC50 [2]: 150 nM; Ratio [3]: 30
COc1c(C)c2c(c(O)c1C/C=C(\C)CCC(=O)O)C(=O)OC2 [MYCOPHENOLIC ACID]	–	IC50 [2]: 55 nM
COc1cc2nc(-c3ccccc3C)cc(O)c2cc1-c1cnco1	65 nM	–
COc1cc2nc(-c3cscn3)cc(O)c2cc1-c1cnco1	34 nM	–
COc1cc2nc(-c3ccc(C(=O)O)cc3)cc(O)c2cc1-c1cnco1	> 1000 nM	–
COc1cc2nc(-c3ccccn3)cc(O)c2cc1-c1cnco1	43 nM	–
COc1cc2nc(C(C)(C)C)cc(O)c2cc1-c1cnco1	> 10000 nM	–

Further compounds by falling IC50 [1], results first:

IC50 [1]	Compound	also measured
300 nM	COc1cc2nccc(O)c2cc1-c1cnco1	–
200 nM	COc1cc2nc(N(C)C)cc(O)c2cc1-c1cnco1	–
110 nM	COc1cc2nc(C)cc(O)c2cc1-c1cnco1	–
70 nM	COc1cc2nc(-c3cccnc3)cc(O)c2cc1-c1cnco1	–
65 nM	COc1cc2nc(-c3ccccc3)c(C)c(O)c2cc1-c1cnco1	–
46 nM	COc1cc2nc(-c3ccncc3)cc(O)c2cc1-c1cnco1	–
43 nM	COc1cc2nc(-c3ccc(O)cc3)cc(O)c2cc1-c1cnco1	–
32 nM	COc1cc2nc(-c3ccoc3)cc(O)c2cc1-c1cnco1	–
29 nM	COc1cc2nc(-c3cc(C)ccc3C)cc(O)c2cc1-c1cnco1	–
22 nM	COc1cc2nc(-c3cccc(Br)c3)cc(O)c2cc1-c1cnco1	–
19 nM	COc1cc2nc(-c3ccc(C)c(Br)c3)cc(O)c2cc1-c1cnco1	–
18 nM	COc1cc2nc(-c3cccc(O)c3)cc(O)c2cc1-c1cnco1	–
5 nM	COc1cc2nc(-c3ccc(Br)cc3)cc(O)c2cc1-c1cnco1	–
